The MIC is the lowest concentration found to suppress growth.

Data on 16 molecules can be found in ChEMBL document CHEMBL4837210 (Eur J Med Chem, 2021).

What all share (assay type): functional
Assay [1] deals with Staphylococcus epidermidis. The experiment in a line: Antibacterial activity against penicillin-resistant Staphylococcus epidermidis assessed as inhibition of bacterial growth measured by broth microdilution method. The following applies: time 24 hrs. A general note: Dilution methods test growth across graded concentrations, often in twofold steps.
For assay [2], the system named is Escherichia coli. Briefly: Antibacterial activity against penicillin-susceptible Escherichia coli ATCC 25922 assessed as inhibition of bacterial growth measured by broth microdilution method. The note with it: time 24 hrs. The gist of the method: (§1)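 Broth microdilution in Mueller Hinton broth. A 0.5 McFarland suspension was diluted tenfold, giving an inoculum of 1.5 × 10⁷ cfu/mL. This was added to 2-fold serial compound dilutions from […]. Plates were incubated aerobically at 37 °C for 24 h. MIC was the lowest concentration with no visible turbidity.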

Assay [3] relates to Streptococcus pyogenes. Briefly: Antibacterial activity against erythromycin-resistant Streptococcus pyogenes 2 assessed as bacterial growth inhibition incubated for 24 hrs by CLSI protocol based broth microdilution method.
The test system of assay [4] is Bacillus subtilis. The experiment in a line: Antibacterial activity against penicillin-susceptible Bacillus subtilis ATCC 9372 assessed as bacterial growth inhibition incubated for 24 hrs by CLSI protocol based broth microdilution method.
Assay [5] relates to Streptococcus pyogenes. Briefly: Antibacterial activity against erythromycin-susceptible Streptococcus pyogenes clinical isolate 1 assessed as bacterial growth inhibition incubated for 24 hrs by CLSI protocol based broth microdilution method.
For assay [6], the system named is Staphylococcus aureus. The experiment in a line: Antibacterial activity against methicillin-resistant Staphylococcus aureus ATCC 43300 assessed as inhibition of bacterial growth by broth microdilution method. The following applies: time 24 hrs. Summed up: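 Broth microdilution MIC. A 0.5 McFarland suspension was diluted 10-fold and added at 1.5 × 10⁷ cfu/mL to 2-fold dilutions (0.125–64) in Mueller Hinton broth. Incubated aerobically 24 h at 37 °C. MIC was the lowest concentration with no visible turbidity.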

The subject of assay [7] is Staphylococcus aureus. Briefly: Antibacterial activity against erythromycin-susceptible Staphylococcus aureus ATCC 25923 assessed as bacterial growth inhibition incubated for 24 hrs by CLSI protocol based broth microdilution method.
The subject of assay [8] is Staphylococcus aureus. Briefly: Antibacterial activity against Staphylococcus aureus assessed as inhibition of bacterial growth measured by broth microdilution method. The following applies: time 24 hrs. Summed up: as §1
Assay [9] has as its system Bacillus pumilus. The experiment in a line: Antibacterial activity against penicillin-susceptible Bacillus pumilus CMCC 63202 assessed as bacterial growth inhibition by broth dilution method. The note with it: time 24 hrs. Summed up: as §1
The subject of assay [10] is Pseudomonas aeruginosa. The experiment in a line: Antibacterial activity against penicillin-susceptible Pseudomonas aeruginosa ATCC27853 assessed as bacterial growth inhibition incubated for 24 hrs by CLSI protocol based broth microdilution method.

SMILES strings stand for the structures.

For `C[n+]1c2ccccc2c(Nc2nccs2)c2ccccc21.[Cl-]`, the minimum inhibitory concentration (MIC) in assay [1], in assay [2], in assay [3], in assay [4], in assay [5] and in assay [6] was > 64 µg/mL throughout. Further, the minimum inhibitory concentration (MIC) in [7], in assay [8], in assay [9] and in assay [10] was > 64 µg/mL each time.

In the case of `C[n+]1c2ccccc2c(Nc2ccccn2)c2ccccc21.[Cl-]`, the minimum inhibitory concentration (MIC) in [1] is > 64 µg/mL; in assay [2], > 64 µg/mL; in [3], > 64 µg/mL; in assay [4], 64 µg/mL; in assay [5], > 64 µg/mL; in [6], > 64 µg/mL. Also, the minimum inhibitory concentration (MIC) in assay [7], in assay [8], in assay [9] and in assay [10] was > 64 µg/mL each time.

On to `C[n+]1c2ccccc2c(Nc2ccccc2C(F)(F)F)c2ccccc21.[Cl-]`, for which the MIC in [1], in [2], in assay [3], in assay [4], in assay [5] and in [6] was > 64 µg/mL in each case. Moreover, the MIC in assay [7], in assay [8], in assay [9] and in assay [10] was > 64 µg/mL throughout.

For the molecule `C[n+]1c2ccccc2c(NC2CC2)c2ccccc21.[Cl-]`, the MIC in [1] was > 64 µg/mL; in assay [2] it was > 64 µg/mL; in [3] it was 64 µg/mL; in [4], > 64 µg/mL; in assay [5], > 64 µg/mL; in assay [6] it was > 64 µg/mL. In addition, the minimum inhibitory concentration (MIC) in assay [7], in assay [8], in [9] and in assay [10] was > 64 µg/mL throughout.

`C[n+]1c2ccccc2c(Nc2ncccn2)c2ccccc21.[Cl-]`: the MIC in assay [1], in assay [2], in assay [3], in assay [4], in assay [5] and in [6] was > 64 µg/mL each time. The minimum inhibitory concentration (MIC) in assay [7], in assay [8], in assay [9] and in assay [10] was > 64 µg/mL each time.

Turning to `COc1ccccc1Nc1c2ccccc2[n+](C)c2ccccc12.[Cl-]`, the MIC in assay [1], in [2], in [3], in assay [4], in assay [5] and in assay [6] was > 64 µg/mL each time. The minimum inhibitory concentration (MIC) in assay [7], in [8], in [9] and in [10] was > 64 µg/mL each time.

In the case of `C[n+]1c2ccccc2c(Nc2ccccc2-c2ccccc2)c2ccccc21.[Cl-]`, the minimal inhibitory concentration (MIC) in assay [1], in assay [2], in [3], in assay [4], in assay [5] and in assay [6] was > 64 µg/mL throughout. Moreover, the minimal inhibitory concentration (MIC) in [7], in assay [8], in [9] and in [10] was > 64 µg/mL in each case.

Regarding `COc1ccc(Nc2c3ccccc3[n+](C)c3ccccc23)c(OC)c1.[Cl-]`, the MIC in assay [1], in [2], in [3], in assay [4], in assay [5] and in assay [6] was > 64 µg/mL each time. The minimal inhibitory concentration (MIC) in assay [7], in [8], in assay [9] and in assay [10] was > 64 µg/mL each time.

For `CC(C)Nc1c2ccccc2[n+](C)c2ccccc12.[Cl-]`, the minimal inhibitory concentration (MIC) in assay [1], in assay [2], in assay [3], in [4], in assay [5] and in assay [6] was > 64 µg/mL in each case. Moreover, the MIC in [7], in assay [8], in assay [9] and in assay [10] was > 64 µg/mL in each case.

On to `C[n+]1c2ccccc2c(NC2CCCCC2)c2ccccc21.[Cl-]`, for which the MIC is > 64 µg/mL in assay [1]; > 64 µg/mL in assay [2]; 64 µg/mL in [3]; 32 µg/mL in [4]; > 64 µg/mL in assay [5]; > 64 µg/mL in assay [6]. The minimal inhibitory concentration (MIC) in assay [7], in [8], in [9] and in assay [10] was > 64 µg/mL each time.

In the case of `C[n+]1c2ccccc2c(-c2ccc(C=O)cc2)c2ccccc21.[I-]`, the MIC in [1] was > 64 µg/mL; in assay [2], > 64 µg/mL; in assay [3], > 64 µg/mL; in assay [4] it was > 64 µg/mL; in assay [5] it was 64 µg/mL; in assay [6], > 64 µg/mL. The minimal inhibitory concentration (MIC) in assay [7] was 64 µg/mL; in assay [8] it was > 64 µg/mL; in assay [9], > 64 µg/mL; in assay [10], > 64 µg/mL.

For `Cc1ccc(Nc2c3ccccc3[n+](C)c3ccccc23)c(C)c1.[Cl-]`, the minimum inhibitory concentration (MIC) in assay [1], in [2], in [3], in [4], in [5] and in [6] was > 64 µg/mL throughout. The MIC in [7], in assay [8], in assay [9] and in assay [10] was > 64 µg/mL throughout.

As to `CCc1ccccc1Nc1c2ccccc2[n+](C)c2ccccc12.[Cl-]`, the minimal inhibitory concentration (MIC) in assay [1], in [2], in assay [3], in assay [4], in [5] and in [6] was > 64 µg/mL in each case. For the same molecule, the MIC in assay [7], in assay [8], in assay [9] and in [10] was > 64 µg/mL each time.

On to `CCCNc1c2ccccc2[n+](C)c2ccccc12.[Cl-]`, for which the minimum inhibitory concentration (MIC) is 64 µg/mL in assay [1]; > 64 µg/mL in assay [2]; 64 µg/mL in [3]; > 64 µg/mL in [4]; 32 µg/mL in [5]; > 64 µg/mL in assay [6]. Further, the MIC in assay [7], in assay [8], in assay [9] and in assay [10] was > 64 µg/mL each time.

For `CCNc1c2ccccc2[n+](C)c2ccccc12.[Cl-]`, the MIC was > 64 µg/mL in assay [1]; > 64 µg/mL in assay [2]; 64 µg/mL in assay [3]; 64 µg/mL in [4]; 64 µg/mL in assay [5]; > 64 µg/mL in [6]. Further, the MIC in assay [7], in assay [8], in [9] and in assay [10] was > 64 µg/mL each time.

Turning to `C[n+]1c2ccccc2c(Nc2ccc(Cl)cc2Cl)c2ccccc21.[Cl-]`, the minimum inhibitory concentration (MIC) in assay [1], in [2], in [3], in assay [4], in assay [5] and in assay [6] was > 64 µg/mL throughout. Besides, the minimal inhibitory concentration (MIC) in assay [7], in [8], in assay [9] and in assay [10] was > 64 µg/mL each time.
